# Source: PubChem BioAssay
# SR-BI uptake up: activators of SR-BI mediated HDL lipid uptake. AID 504775. activation, % at 12.5 µM. CHO ldlA[mSR-BI] cells, DiI-HDL uptake fluorescence, 3 h; 100 = double the neutral-control signal. hit rate 0.096% among 320,000;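 active means mean replicate activation of at least 60% and every replicate at or above 60%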
#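 Assay system: LDL receptor-deficient CHO ldlA cells overexpressing murine SR-BI / Medium: BSA-supplemented, HEPES-buffered Ham's F12, pH 7.4 / Probe or stimulus: DiI-labelled HDL at 10 µg/mL final / Timing: compound with DiI-HDL co-incubation, 3 h at 37 °C / Technique: bottom-read cell fluorescence after medium removal, ex 550/em 595 nm / Measure: HDL uptake via cellular fluorescence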
# Vif imaging: inhibitors of HIV Vif; HEK293T cells, Vif self-association by quenched fluorescence, imaging, 24 h; inhibition, % at 7.49 µM; hit rate 0.35% among 340,000; in the data active means inhibition above about 50%, passing the limit was not always enough
# C2C12 statin: suppression of simvastatin myotoxicity; C2C12 myotubes + simvastatin, ATP luminescence, 48 h; scaled: DMSO 0, geranylgeraniol control 100; rescue of ATP level, % at 7.49 µM; hit rate 0.78% among 330,000;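 active means mean ATP rescue above about 67%, or every replicate alone reaching that limit, limit read from the data, passing the limit was not always enough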;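 further: myotubes were challenged with 10 µM simvastatin during compound exposure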
# SR-BI HDL uptake: blocks mouse SR-BI lipid uptake from DiI-HDL. Q61009. hit rate 0.96% among 320,000. inhibition, % at 12.5 µM. ldlA[mSR-BI] CHO cells, DiI-HDL uptake fluorescence, 3 h;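 active means mean replicate inhibition of at least 70% and a set share of replicates each scoring 70 or more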
# Target sequence (Q61009 whole entry, looked up): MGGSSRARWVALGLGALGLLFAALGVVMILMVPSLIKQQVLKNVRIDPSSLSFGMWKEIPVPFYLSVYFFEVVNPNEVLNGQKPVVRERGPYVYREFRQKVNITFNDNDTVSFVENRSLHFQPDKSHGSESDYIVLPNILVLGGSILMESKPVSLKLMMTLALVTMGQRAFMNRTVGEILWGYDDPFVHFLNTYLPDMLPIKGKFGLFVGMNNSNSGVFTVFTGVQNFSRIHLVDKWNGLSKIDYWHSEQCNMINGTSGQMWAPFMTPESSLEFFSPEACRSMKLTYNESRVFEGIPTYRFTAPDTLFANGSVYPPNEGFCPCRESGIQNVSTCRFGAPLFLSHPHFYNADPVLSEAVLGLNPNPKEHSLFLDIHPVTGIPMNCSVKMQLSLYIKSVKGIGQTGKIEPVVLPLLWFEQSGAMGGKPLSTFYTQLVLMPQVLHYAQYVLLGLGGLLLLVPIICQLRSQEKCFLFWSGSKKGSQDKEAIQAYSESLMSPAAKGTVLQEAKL
# Hits are given with their value; 0 = inactive; - = no result given. Compounds with a hit are over-represented: about 1.7% of the library has one in this group of screens.
SMILES,SR-BI uptake up,Vif imaging,C2C12 statin,SR-BI HDL uptake
Cc1ccc2c(c1)N(S(=O)(=O)c1ccc(F)cc1)C(C(C)(C)C)CO2 (configuration not stated),0,0,0,0
COc1ccc(-n2c(C)cc(C)c(C(C)=O)c2=S)cc1,0,0,-,0
Cn1nc(-c2ccc(Cl)cc2)c2cc(C(=O)NCCN3CCOCC3)sc21,0,0,0,86
COc1cc(C)c(NC(=O)c2cccc(S(=O)(=O)N3CCCC3)c2)cc1OC,0,0,0,86
COCCCNC(=O)CN(c1cccc(Cl)c1)S(C)(=O)=O,527,0,0,0
O=C(NN=Cc1c(O)ccc2ccccc12)c1ccncc1,0,0,-,97
CNC[C@H]1OCCCC[C@@H](C)Oc2ccc(NC(=O)Nc3ccc(C(F)(F)F)cc3)cc2C(=O)N([C@@H](C)CO)C[C@H]1C,-,-,0,-
O=C(Nc1ccc(Cl)cc1)[C@@H]1[C@@H]2C(=O)N(c3ccc4ccccc4c3)C(=O)[C@@H]2[C@H]2C=CC=NN21,0,0,-,76.4
CCC(C)NC(=O)Cn1c(=O)n(CCCC(=O)NCc2ccccc2Cl)c(=O)c2ccccc21 (configuration not stated),0,0,133.7,0
CCCC#Cc1cnc2c(c1)C(=O)N([C@@H](C)CO)C[C@@H](C)[C@H](CN(C)C(=O)c1ccc(F)cc1)O2,-,-,0,-
C[C@H](CO)N1C[C@H](C)[C@H](CN(C)Cc2ccc(C(=O)Nc3ccccc3N)cc2)Oc2ccc(NC(=O)Cc3cn(C)c4ccccc34)cc2C1=O,-,-,97.5,-
COc1ccccc1CC(=O)Nc1cc2oc3ccccc3c2cc1OC,0,0,0,87
COc1cccc(C(=O)NNC(=O)c2ccccc2)c1,0,0,0,0
CCOc1ccc(-c2nnc3n2N=C(c2ccc(OC)cc2)CS3)cc1,0,50.4,0,0
COc1ccc(/C(C)=N/Nc2nc(C)cc(-c3ccccc3)n2)cc1,-,0,-,-
COCCn1nnnc1C(c1cccs1)N1CCN(c2ccccc2)CC1 (configuration not stated),0,0,0,83.4
Cc1ccc(NC(=O)c2ccc3c(=O)n4c(nc3c2)CCC4)cc1F,0,0,0,0
CO[C@@H]1CN(C)C(=O)c2cc(NC(C)=O)ccc2OC[C@@H](C)NC[C@@H]1C,-,-,0,-
CC(C)CC(NC(=O)C1CCC(C)CC1)C(=O)Nc1cccnc1 (configuration not stated),0,0,108.3,0
CNC(=O)COC(=O)c1nc(-n2nc(C)cc2C)ccc1Cl,0,0,80.0,0
Cc1ccc(CNC(=O)[C@H]2O[C@@H](n3cnc4c(N)ncnc43)[C@H](O)[C@@H]2O)o1,-,0,0,-
Cc1ccccc1S(=O)(=O)N1C[C@@H](O)COC[C@H]2O[C@H](CC(=O)N3CCC(Cc4ccccc4)CC3)CC[C@@H]21,-,-,0,-
CCCC#Cc1ccc([C@@H]2[C@@H](C#N)N(S(=O)(=O)c3cccc(F)c3)[C@H]2CO)cc1,-,-,0,-
CNC(=O)C[C@H]1CC[C@@H]2[C@H](COC[C@H](O)CN2S(=O)(=O)c2ccccc2Cl)O1,-,-,0,-
COc1cc([N+](=O)[O-])ccc1NC(=O)Nc1cnccn1,0,0,-,0
SMILES,SR-BI uptake up,Vif imaging,C2C12 statin,SR-BI HDL uptake
CN(C)c1ccc(C=Cc2ccnc3c(O)cccc23)cc1,-,50.9,0,-
COc1ccc2[nH]c(=O)c(CN(CCc3ccccc3)C(C)=O)cc2c1,0,0,114,0
CCC(Sc1nc(C)cc(C)n1)C(=O)NC1=NN=C(c2ccc(C)cc2)CS1 (configuration not stated),-,-,83,-
Cc1cc(N/N=C/c2ccc(O)cc2O)nc(-n2nc(C)cc2C)n1,0,0,0,94
CCN(C(=O)c1ccc2c(Cl)c3c(nc2c1)CCC3)c1ccc(C)c(C)c1,0,0,0,86
NC(=O)CC(NC(=O)c1ccc(Br)cc1)c1ccc(NC2CCCCC2)c([N+](=O)[O-])c1 (configuration not stated),0,0,0,0
c1ccc(CN2C3=NCCCN3c3ccccc32)cc1,-,0,79,-
Cc1cc(N2CCCC2)nc(-c2ccccc2O)n1,0,0,114.6,0
O=C(COc1ccc(Cl)cc1)NCCCn1ccnc1,0,0,71.5,0
O=C(C1CC1)N1CCC(C(O)(c2ccccc2)c2ccccc2)CC1,0,0,85,0
CO[C@H]1CN(C)C(=O)c2cc(NC(=O)Nc3ccc(Cl)cc3)ccc2OC[C@@H](C)N(C(=O)Nc2c(C)noc2C)C[C@@H]1C,-,-,0,-
C[C@@H]1CN([C@H](C)CO)C(=O)c2cc(NC(=O)Cc3cn(C)c4ccccc34)ccc2O[C@H]1CN(C)Cc1ccc(-c2ccccc2)cc1,-,-,68.4,-
CO[C@H]1CN(C)C(=O)c2ccc(NS(=O)(=O)c3ccc(-c4ccccc4)cc3)cc2OC[C@H](C)NC[C@H]1C,-,-,0,-
Cc1ccc(NC(=O)c2ccc3c(=O)n4c(nc3c2)CCC4)cc1S(=O)(=O)N(C)C,0,-,0,75
COc1cc(CNc2nc(C)c([N+](=O)[O-])c(C)c2C#N)cc(OC)c1,0,0,0,75.8
C[C@H](CO)N1C[C@H](C)[C@@H](CN(C)C(=O)Nc2ccc(F)cc2)Oc2ccc(NC(=O)Cn3cnnn3)cc2CC1=O,-,-,0,-
